Data reported in ChEMBL document CHEMBL1944518, “AlCl3 induced (hetero)arylation of 2,3-dichloroquinoxaline: a one-pot synthesis of mono/disubstituted quinoxalines as potential antitubercular agents” (Bioorg Med Chem, 2012).

Tests used:
[1] = target: T1, Secreted chorismate mutase (Mycobacterium tuberculosis) (UniProt P9WIB9); test: Inhibition of Mycobacterium tuberculosis chorismate mutase expressed in Escherichia coli BL21 assessed as conversion of chorismate to prephenate at 50 uM after 5 mins by Spectrophotometry
T1 sequence (whole entry): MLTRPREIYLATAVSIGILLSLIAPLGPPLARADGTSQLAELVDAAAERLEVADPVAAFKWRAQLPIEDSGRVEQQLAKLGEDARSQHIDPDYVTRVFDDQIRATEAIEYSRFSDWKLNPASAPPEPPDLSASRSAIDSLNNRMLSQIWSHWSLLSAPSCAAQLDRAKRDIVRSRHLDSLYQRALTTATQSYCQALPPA
Procedure, shortened: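 MtCM purified by Ni-NTA from BL21(DE3) carrying pET22b/MtCM; 180 pmol started on 4 mM chorismate (Tris-HCl pH 7.5, EDTA, BSA, β-mercaptoethanol) with effector at 50 μM, 37 °C, 5 min, quenched with 1 N HCl. Absorbance at 274 nm, corrected for compound and no-enzyme blanks; % inhibition = 100 − residual activity.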

[2] = target: T2, Secreted chorismate mutase (Mycobacterium tuberculosis, UniProt P9WIB9); test: (§1) Inhibition of Mycobacterium tuberculosis chorismate mutase expressed in Escherichia coli BL21 assessed as conversion of chorismate to prephenate after 5 mins by Spectrophotometry
T2 sequence (P9WIB9 whole entry): T1 sequence (whole entry)

[3] = target: T1, Secreted chorismate mutase (Mycobacterium tuberculosis); test: as §1

Row | Structure (SMILES) | inhibition [1] | IC50 [2] | inhibition [3]
1 | COc1ccc2c(-c3nc4ccccc4nc3Cl)c[nH]c2c1 | 42% | – | –
2 | Fc1cc2[nH]cc(-c3nc4ccccc4nc3-c3c[nH]c4ccc(Br)cc34)c2cc1F | 27% | – | –
3 | COc1ccc2c(-c3nc4ccccc4nc3-c3c[nH]c4ccccc34)c[nH]c2c1 | 45% | – | –
4 | Oc1ccc(-c2nc3ccccc3nc2Cl)c2ccccc12 | 35% | – | –
5 | Oc1ccc2ccccc2c1-c1nc2ccccc2nc1-c1c[nH]c2ccc(Br)cc12 | 35% | – | –
6 | Oc1ccc(-c2nc3ccccc3nc2-c2c[nH]c3ccc(Br)cc23)c(O)c1 | 21% | – | –
7 | Fc1cc2[nH]cc(-c3nc4ccccc4nc3Cl)c2cc1F | 64% | 19.7 µM | Dose-dependent effect
8 | Oc1ccc(-c2nc3ccccc3nc2Cl)c(O)c1 | 31% | – | –
9 | COc1ccc2[nH]cc(-c3nc4ccccc4nc3Cl)c2c1 | 36% | – | –
10 | Brc1ccc2[nH]cc(-c3nc4ccccc4nc3-c3c[nH]c4ccccc34)c2c1 | 31% | – | –
